Laboratory results as given in ChEMBL document CHEMBL3813648, “Synthesis and evaluation of antioxidant phenolic diaryl hydrazones as potent antiangiogenic agents in atherosclerosis” (Bioorg Med Chem, 2016).
pIC50: −log10 of the molar value. Active and inactive are the calls of the source. The calls are words filed in the database; no cut-off is given here.

Legend:
[1] = Antioxidant activity assessed as inhibition of DPPH free radical scavenging activity after 60 mins by UV-Visible spectrophotometry; format: physicochemical
Method in brief: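 Reduction of ethanolic DPPH radical read by absorbance at 517 nm at 0 and after 60 min at room temperature. I% = 100×(A0−A60)/A0. IC50 is the concentration giving 50% radical inhibition. Run in triplicate, mean ± SEM; Trolox reference.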

[2] = Antioxidant activity in HMEC1 assessed as inhibition of cell induced LDL oxidation by measuring TBARS level at 1 uM relative to control; format: functional, Homo sapiens, HMEC-1; parameters: scale not given: the % may be the effect or the level left
Method in brief: (§1)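 HMEC-1 (passage 30-36) in serum-free RPMI 1640 with native human LDL (100 µg apoB/mL). Agent added with the LDL in DMSO (0.1% final), 14 h at 37 °C. TBARS measured in the medium and expressed as % of LDL-plus-vehicle control; Trolox reference. Mean ± SEM of 4 experiments.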

[3] = Antioxidant activity in HMEC1 assessed as inhibition of cell induced LDL oxidation by measuring TBARS level at 10 uM relative to control; format: functional, Homo sapiens, HMEC-1; parameters: scale not given: the % may be the effect or the level left; method in brief: as §1
[4] = Cytotoxicity against HMEC1 assessed as cell viability at 1 uM after 24 hrs by MTT assay in absence of oxidized LDL; parameters: species or system HMEC-1; conditions: human, HMEC1 cells; read-out: Activity
[5] = Cytoprotective activity in HMEC1 assessed as inhibition of oxidized LDL induced toxicity measured as residual viability at 1 uM after 24 hrs by MTT assay (reference value: 20 +/- 5 %); format: functional, Homo sapiens, HMEC-1
[6] = Cytoprotective activity in HMEC1 assessed as inhibition of oxidized LDL induced toxicity measured as residual viability at 10 uM after 24 hrs by MTT assay (reference value: 20 +/- 5 %); format: functional, Homo sapiens, HMEC-1
[7] = Cytotoxicity against HMEC1 assessed as cell viability at 10 uM after 24 hrs by MTT assay in absence of oxidized LDL; parameters: species or system HMEC-1; conditions: human, HMEC1 cells; read-out: Activity
HMEC-1 [8] = test: Antiangiogenic activity in HMEC1 assessed as inhibition of oxidized LDL induced tube formation at 10 uM after 18 hrs by calcein staining based fluorescence microscopy; format: functional; conditions: Homo sapiens
Method in brief: (§2)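 HMEC-1 (passage 30-36, serum-starved 24 h) seeded at 30,000 cells/well on Matrigel. Grown 18 h at 37 °C in MCDB-131 with UV-C mildly oxidized LDL (20 µg/mL) ± agent (10 µM). Controls were 0.1% FBS (negative) and 2.5% FBS (positive). Calcein stain (1 µM, 30 min), then fluorescence microscopy. Linked cells counted as % of total cells; mean ± SEM, 4 experiments.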

HMEC-1 [9] = test: Inhibition of oxidized LDL induced intracellular ROS formation in HMEC1 at 10 uM preincubated for 30 to 40 mins followed by H2DCFDA-AM addition by fluorescence analysis; format: functional, cell-based; conditions: Homo sapiens
Method in brief: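 HMEC-1 given oxLDL (20 µg/mL) ± agent (10 µM) for 40 min. H2DCFDA-AM (5 µM final) added 30 min before the end, then cells washed three times with PBS. Homogenate fluorescence read at ex 495/em 520 nm as a ratio to unstimulated control. Mean ± SEM, 4 experiments.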

[10] = Antioxidant activity assessed as inhibition of DPPH free radical scavenging activity by EPR spectrophotometry; format: physicochemical
Method in brief: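 DPPH radical scavenging measured by EPR spectroscopy instead of absorbance at 517 nm, used where staining prevented the absorbance reading; value given as IC50 for 50% DPPH radical inhibition.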

[11] = Antiangiogenic activity in HMEC1 assessed as inhibition of oxidized LDL induced tube formation measured as residual tube at 10 uM after 18 hrs by calcein staining based fluorescence microscopy; format: functional, Homo sapiens, HMEC-1; method in brief: as §2

| Compound | pIC50 [1] | pIC50 [10] | Activity [2] | Activity [3] | viability at 24 h, 1 µM [4] | Activity [5] | Activity [6] | viability at 24 h, 10 µM [7] | antiangiogenic activity (active/not active) (HMEC-1 [8]) | ROS inhibition (active/not active) (HMEC-1 [9]) | Activity [11] |
| --- | --- | --- | --- | --- | --- | --- | --- | --- | --- | --- | --- |
| COc1cc(/C=N/NC(=O)c2cc(C)n[nH]2)cc(Oc2cc(/C=N/NC(=O)c3cc(C)n[nH]3)cc(OC)c2O)c1O | 4.70 | – | 97% | 91% | 95% | 41% | 65% | 100% | – | – | – |
| COc1cc(/C=N/NC(=O)c2ccncc2)cc(-c2cc(/C=N/NC(=O)c3ccncc3)cc(OC)c2O)c1O | 4.41 | – | 112% | 92% | 100% | 18% | 19% | 88% | – | – | – |
| COc1cc(/C=N/N=c2\[nH]ncc3ccccc23)cc(-c2cc(/C=N/N=c3/[nH]ncc4ccccc34)cc(OC)c2O)c1O.Cl.Cl | – | – | 56% | 8% | – | 52% | 99% | – | – | – | – |
| COc1cc(/C=N/NC(=O)OCc2ccccc2)cc(-c2cc(/C=N/NC(=O)OCc3ccccc3)cc(OC)c2O)c1O | 4.22 | – | 18% | 5% | 91% | 52% | 90% | 85% | Active | Active | – |
| COc1cc(/C=N/Nc2nc3ccccc3s2)cc(-c2cc(/C=N/Nc3nc4ccccc4s3)cc(OC)c2O)c1O | 4.56 | – | 19% | 7% | 90% | 58% | 91% | 78% | Active | Active | – |
| COc1cc(C=O)cc(Oc2cc(C=O)cc(OC)c2O)c1O | 3.54 | – | 95% | 87% | 89% | 32% | 35% | 85% | – | – | – |
| Cc1c(C)c2c(c(C)c1O)CCC(C)(C(=O)O)O2 (configuration not stated) [TROLOX] | 4.70 | 4.75 | 57% | 10% | 98% | 45% | 68% | 95% | Active | Active | 20% |
| COc1cc(/C=N/Nc2nncc3ccccc23)cc(-c2cc(/C=N/Nc3nncc4ccccc34)cc(OC)c2O)c1O | 5.01 | – | – | – | 109% | – | – | 98% | Active | Active | – |
| COc1cc(/C=N/N=c2/[nH]ncc3ccccc23)cc(Oc2cc(/C=N/N=c3/[nH]ncc4ccccc34)cc(OC)c2O)c1O.Cl.Cl | 4.94 | – | 37% | 10% | 95% | 56% | 72% | 90% | – | Active | <5% |
| COc1cc(C=O)cc(-c2cc(C=O)cc(OC)c2O)c1O | 3.42 | – | 103% | 88% | 100% | 19% | 21% | 99% | – | – | – |

Further compounds by rising pIC50 [1], results first:

| pIC50 [1] | pIC50 [10] | Compound | Activity [2] | Activity [3] | viability at 24 h, 1 µM [4] | Activity [5] | Activity [6] | viability at 24 h, 10 µM [7] | antiangiogenic activity (active/not active) (HMEC-1 [8]) | ROS inhibition (active/not active) (HMEC-1 [9]) | Activity [11] |
| --- | --- | --- | --- | --- | --- | --- | --- | --- | --- | --- | --- |
| 4.54 | – | COc1cc(/C=N/NC(=O)c2cc(C)n[nH]2)cc(-c2cc(/C=N/NC(=O)c3cc(C)n[nH]3)cc(OC)c2O)c1O | 99% | 71% | 107% | 14% | 40% | 105% | – | – | – |
| 4.63 | – | COc1cc(/C=N/NC(=O)OCc2ccccc2)cc(Oc2cc(/C=N/NC(=O)OCc3ccccc3)cc(OC)c2O)c1O | 28% | 6% | 102% | 51% | 69% | 94% | inactive | inactive | – |
| 4.67 | – | COc1cc(/C=N/NC(=O)c2ccncc2)cc(Oc2cc(/C=N/NC(=O)c3ccncc3)cc(OC)c2O)c1O | 100% | 88% | 95% | 42% | 66% | 92% | – | – | – |
| 5.07 | – | COc1cc(/C=N/Nc2nc3ccccc3s2)cc(Oc2cc(/C=N/Nc3nc4ccccc4s3)cc(OC)c2O)c1O | 93% | 12% | 93% | 51% | 69% | 80% | Active | Active | – |
